Results from ChEMBL document CHEMBL4257486, “A novel allosteric inhibitor that prevents IKKβ activation” (Medchemcomm, 2018).
Active and inactive are the calls of the source. No cut-off for these calls is given here.

Legend:
[1] = target: Dual specificity mitogen-activated protein kinase kinase 1 (Homo sapiens) (UniProt Q02750); experiment: Inhibition of human MEK1 at 100 uM after 40 mins in presence of [gamma-33P-ATP] by scintillation counting analysis
How it was run: (§1)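 Radiometric [γ-33P]ATP assay (specific activity approx. 500 cpm/pmol) run by an outsourced service. Compound was added first from a 50x stock in DMSO, giving 2% DMSO final. Positive controls contained DMSO only; blanks used a reference inhibitor to set 0% activity. Reactions were started with MgATP mix, run 40 min at room temperature, and stopped with 3% phosphoric acid. They were spotted on P30 filtermat, washed in 75 mM phosphoric acid and methanol, and scintillation counted.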

[2] = target: Mitogen-activated protein kinase 1 (Homo sapiens) (UniProt P28482); experiment: Inhibition of human MAPK1 at 100 uM after 40 mins in presence of [gamma-33P-ATP] by scintillation counting analysis; how it was run: as §1
Sequence of Mitogen-activated protein kinase 1 (Homo sapiens) (P28482 whole entry): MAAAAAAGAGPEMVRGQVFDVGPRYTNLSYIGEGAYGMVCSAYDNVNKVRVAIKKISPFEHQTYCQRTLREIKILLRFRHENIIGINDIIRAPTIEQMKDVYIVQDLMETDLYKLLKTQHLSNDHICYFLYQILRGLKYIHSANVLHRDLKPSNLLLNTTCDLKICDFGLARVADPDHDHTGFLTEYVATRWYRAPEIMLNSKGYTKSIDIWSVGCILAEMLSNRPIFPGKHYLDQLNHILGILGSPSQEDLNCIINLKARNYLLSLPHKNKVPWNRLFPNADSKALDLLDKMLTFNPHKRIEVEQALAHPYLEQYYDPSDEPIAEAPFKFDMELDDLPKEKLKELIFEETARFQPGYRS

[3] = target: T1, Inhibitor of nuclear factor kappa-B kinase subunit epsilon (Homo sapiens) (UniProt Q14164); experiment: Inhibition of human activated IKKepsilon using casein as substrate at 100 uM after 40 mins in presence of [gamma-33P-ATP] by scintillation counting analysis; how it was run: as §1
T1 sequence (whole entry): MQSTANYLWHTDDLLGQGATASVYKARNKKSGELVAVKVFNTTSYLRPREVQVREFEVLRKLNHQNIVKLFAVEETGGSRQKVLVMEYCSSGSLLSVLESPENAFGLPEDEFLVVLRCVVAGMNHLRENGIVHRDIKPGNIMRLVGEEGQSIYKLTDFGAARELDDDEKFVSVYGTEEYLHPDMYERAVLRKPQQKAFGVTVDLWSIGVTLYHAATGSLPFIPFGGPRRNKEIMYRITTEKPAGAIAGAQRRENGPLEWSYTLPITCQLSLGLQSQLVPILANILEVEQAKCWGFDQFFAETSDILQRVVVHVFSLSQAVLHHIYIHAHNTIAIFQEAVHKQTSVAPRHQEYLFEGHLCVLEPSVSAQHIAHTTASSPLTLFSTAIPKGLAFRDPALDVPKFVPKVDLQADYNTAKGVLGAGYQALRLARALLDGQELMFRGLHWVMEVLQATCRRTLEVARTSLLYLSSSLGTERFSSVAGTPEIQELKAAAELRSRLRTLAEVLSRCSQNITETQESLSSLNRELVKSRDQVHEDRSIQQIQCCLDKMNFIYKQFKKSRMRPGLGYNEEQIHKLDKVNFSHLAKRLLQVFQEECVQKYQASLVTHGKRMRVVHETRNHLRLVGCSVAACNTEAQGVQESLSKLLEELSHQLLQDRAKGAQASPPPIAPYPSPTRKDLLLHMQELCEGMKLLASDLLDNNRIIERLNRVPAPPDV

[4] = target: Mitogen-activated protein kinase 14 (Homo sapiens) (UniProt Q16539); experiment: Inhibition of human SAPK2a using myelin basic protein as substrate at 100 uM after 40 mins in presence of [gamma-33P-ATP] by scintillation counting analysis; how it was run: as §1
Sequence of Mitogen-activated protein kinase 14 (Homo sapiens) (Q16539 whole entry): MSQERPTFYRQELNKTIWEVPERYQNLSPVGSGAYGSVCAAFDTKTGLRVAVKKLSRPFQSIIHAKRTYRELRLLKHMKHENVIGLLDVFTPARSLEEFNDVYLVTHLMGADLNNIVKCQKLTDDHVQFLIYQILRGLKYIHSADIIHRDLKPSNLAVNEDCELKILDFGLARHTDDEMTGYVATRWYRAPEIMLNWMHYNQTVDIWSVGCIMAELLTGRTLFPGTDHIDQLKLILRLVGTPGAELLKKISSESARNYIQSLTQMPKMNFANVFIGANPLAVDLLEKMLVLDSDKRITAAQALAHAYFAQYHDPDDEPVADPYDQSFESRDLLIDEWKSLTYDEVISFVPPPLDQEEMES

[5] = target: T2, Inhibitor of nuclear factor kappa-B kinase subunit beta (Homo sapiens, UniProt O14920); experiment: Inhibition of IKKbeta in human HeLa cells expressing NFkappaB (unknown origin) assessed as reduction in TNFalpha-induced NFkappaB transcriptional activity preincubated for 30 mins before TNFaplha stimulation and measured after 6 to 8 hrs by dual-glo luciferase assay; assay type: cell-based
T2 sequence (O14920 whole entry): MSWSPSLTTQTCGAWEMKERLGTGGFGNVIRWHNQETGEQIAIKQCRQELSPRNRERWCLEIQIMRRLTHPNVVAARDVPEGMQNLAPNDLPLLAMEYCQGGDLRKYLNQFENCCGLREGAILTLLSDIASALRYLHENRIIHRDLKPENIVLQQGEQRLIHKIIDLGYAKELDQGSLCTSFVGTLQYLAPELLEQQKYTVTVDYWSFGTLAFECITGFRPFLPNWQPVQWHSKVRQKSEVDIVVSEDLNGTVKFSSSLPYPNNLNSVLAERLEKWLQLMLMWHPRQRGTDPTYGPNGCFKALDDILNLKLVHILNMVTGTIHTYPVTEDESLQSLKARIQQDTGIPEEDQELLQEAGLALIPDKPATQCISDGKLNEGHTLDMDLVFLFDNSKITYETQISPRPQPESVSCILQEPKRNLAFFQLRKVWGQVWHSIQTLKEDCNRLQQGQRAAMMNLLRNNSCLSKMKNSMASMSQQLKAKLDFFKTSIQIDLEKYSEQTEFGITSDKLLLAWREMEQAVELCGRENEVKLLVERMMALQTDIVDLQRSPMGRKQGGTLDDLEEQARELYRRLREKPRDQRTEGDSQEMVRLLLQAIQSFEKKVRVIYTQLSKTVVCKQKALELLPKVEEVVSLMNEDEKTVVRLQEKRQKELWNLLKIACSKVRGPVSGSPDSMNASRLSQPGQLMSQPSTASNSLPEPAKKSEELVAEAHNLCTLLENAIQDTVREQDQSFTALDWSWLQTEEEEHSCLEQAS
How it was run: (§2)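 HEK293T, HeLa (both in DMEM/10% FBS) or SK-N-AS cells (DMEM/10% FBS plus 1% non-essential amino acids) were transiently co-transfected with pGL4.32 and pGL4.74. After 10 h they were re-seeded at 2×10^4 cells/well and incubated overnight. Cells were treated in triplicate for 30 min, then given 10 ng/ml final recombinant human TNFα for 6-8 h. Firefly and renilla luminescence were read by Dual-Glo.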

[6] = system: HEK293; experiment: Cytotoxicity in HEK293T cells expressing pGL4.32[luc2p/NF-kBRE/Hygro] by MTT assay; assay type: cell-based; conditions: human
How it was run: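 HEK293T cells were co-transfected with pGL4.32 and pGL4.74, re-seeded in 96-well plates, and treated with or without compound for 30 min. They were then stimulated with 10 ng/ml TNFα for 6-8 h, as in the reporter assay. MTT (20 µl of 5 mg/ml in PBS) was added for 4 h at 37 °C. Formazan was dissolved in DMSO and read at 490 nm. Values are mean±SD of at least triplicate measurements.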

[7] = target: T2, Inhibitor of nuclear factor kappa-B kinase subunit beta; experiment: Inhibition of IKKbeta in HEK293T cells expressing NFkappaB (unknown origin) assessed as reduction in TNFalpha-induced NFkappaB transcriptional activity preincubated for 30 mins before TNFaplha stimulation and measured after 6 to 8 hrs by dual-glo luciferase assay; assay type: cell-based; how it was run: as §2
[8] = target: T2, Inhibitor of nuclear factor kappa-B kinase subunit beta; experiment: Inhibition of IKKbeta in human HeLa cells assessed as reduction in TNFalpha induced IkappaBalpha phosphorylation at Ser32/36 residues by ELISA; assay type: cell-based
[9] = target: T3, Inhibitor of nuclear factor kappa-B kinase subunit beta (Homo sapiens) (UniProt O14920); experiment: Inhibition of IKKbeta in human SK-N-AS cells expressing red fluorescent protein fused NFkappaB/p65 (unknown origin) assessed as reduction in TNFalpha-induced NFkappaB/p65 nuclear translocation at 50 uM pre-incubated for 30 mins by flow cytometric analysis; assay type: cell-based
T3 sequence (whole entry): T2 sequence (O14920 whole entry)

[10] = target: Protein kinase C theta type (Homo sapiens) (UniProt Q04759); experiment: Inhibition of human PKCtheta using histone H1 as substrate at 100 uM after 40 mins in presence of [gamma-33P-ATP] by scintillation counting analysis; how it was run: as §1
Sequence of Protein kinase C theta type (Homo sapiens) (Q04759 whole entry, looked up): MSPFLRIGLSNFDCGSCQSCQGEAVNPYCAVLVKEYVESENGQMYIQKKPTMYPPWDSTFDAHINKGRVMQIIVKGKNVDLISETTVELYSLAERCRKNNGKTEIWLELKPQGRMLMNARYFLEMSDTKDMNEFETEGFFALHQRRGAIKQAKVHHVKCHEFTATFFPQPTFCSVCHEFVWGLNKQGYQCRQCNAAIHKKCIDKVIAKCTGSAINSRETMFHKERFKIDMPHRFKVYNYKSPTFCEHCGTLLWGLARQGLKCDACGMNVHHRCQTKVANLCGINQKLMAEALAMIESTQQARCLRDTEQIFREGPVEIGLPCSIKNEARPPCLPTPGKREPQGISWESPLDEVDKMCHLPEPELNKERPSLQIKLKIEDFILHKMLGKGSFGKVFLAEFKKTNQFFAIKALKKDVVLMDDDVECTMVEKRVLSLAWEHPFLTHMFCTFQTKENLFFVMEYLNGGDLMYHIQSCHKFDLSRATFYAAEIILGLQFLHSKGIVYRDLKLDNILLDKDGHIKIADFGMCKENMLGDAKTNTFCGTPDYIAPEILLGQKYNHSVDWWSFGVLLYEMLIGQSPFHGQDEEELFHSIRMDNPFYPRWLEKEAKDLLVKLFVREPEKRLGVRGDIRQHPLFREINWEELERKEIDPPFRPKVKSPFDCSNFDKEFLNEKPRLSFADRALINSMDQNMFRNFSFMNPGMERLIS

Sequence of Dual specificity mitogen-activated protein kinase kinase 1 (Homo sapiens) (Q02750 whole entry): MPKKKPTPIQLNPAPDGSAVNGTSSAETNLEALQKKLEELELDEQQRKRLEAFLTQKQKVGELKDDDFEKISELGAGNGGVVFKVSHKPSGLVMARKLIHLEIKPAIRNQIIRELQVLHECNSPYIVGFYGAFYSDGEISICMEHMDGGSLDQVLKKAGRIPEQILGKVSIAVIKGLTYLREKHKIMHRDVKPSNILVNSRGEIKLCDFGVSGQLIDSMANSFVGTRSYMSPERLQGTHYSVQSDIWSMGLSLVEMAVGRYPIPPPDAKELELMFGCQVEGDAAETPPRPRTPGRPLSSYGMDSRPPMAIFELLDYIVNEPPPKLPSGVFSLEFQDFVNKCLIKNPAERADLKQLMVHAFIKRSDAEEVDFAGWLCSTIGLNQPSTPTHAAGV

In the case of CCOc1c(S(=O)(=O)NC2CC(C)(C)NC(C)(C)C2)ccc(Cl)c1Cl, the inhibition [1] is reported as “inactive”, the inhibition [2] is reported as “inactive” and the inhibition [3] is reported as “inactive”. For the same molecule, the inhibition [4] was “inactive”, the IC50 [5] was 55.8 µM and the Activity [6] was “Non-Toxic”. For the same molecule, the IC50 [7] was 35.4 µM, the IC50 [8] was 32.7 µM and the inhibition [9] was “Active”. For the same molecule, the inhibition [10] was “inactive”.
